# Only some compounds are listed: those with a hit (about 2.4% of all), similar ones and a draw of the others.
# STEP block = STEP (human) phosphatase inhibition. P54829. recombinant STEP, OMFP fluorogenic substrate, fluorescence. inhibition, % at 20 µM. 0.25% of 360,000 active;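 active = inhibition at 20 µM, scaled per plate between control wells, above about 37%, limit read from the data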;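 also: 0% = DMSO with enzyme and substrate and 100% = substrate only without enzyme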
# Target sequence (P54829 whole entry, looked up): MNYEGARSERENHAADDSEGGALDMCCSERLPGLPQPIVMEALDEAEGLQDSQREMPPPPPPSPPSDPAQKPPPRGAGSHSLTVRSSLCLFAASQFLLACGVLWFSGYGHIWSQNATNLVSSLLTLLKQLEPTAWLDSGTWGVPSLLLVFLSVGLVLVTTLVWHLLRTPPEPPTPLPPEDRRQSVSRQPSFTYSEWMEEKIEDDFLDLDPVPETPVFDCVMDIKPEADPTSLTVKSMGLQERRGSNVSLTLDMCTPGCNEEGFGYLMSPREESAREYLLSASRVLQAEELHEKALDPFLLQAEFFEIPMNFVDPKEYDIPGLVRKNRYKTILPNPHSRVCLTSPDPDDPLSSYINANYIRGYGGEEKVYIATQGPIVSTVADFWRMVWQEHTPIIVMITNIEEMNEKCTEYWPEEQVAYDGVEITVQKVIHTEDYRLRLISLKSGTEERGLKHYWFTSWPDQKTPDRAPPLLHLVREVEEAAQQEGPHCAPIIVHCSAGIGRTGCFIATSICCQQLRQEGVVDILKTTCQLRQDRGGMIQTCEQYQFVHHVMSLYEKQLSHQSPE
#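 Assay system: isolated STEP enzyme / Timing: 20 min at room temperature, dark / Doses: 20 µM, 1% DMSO / Technique: fluorescence intensity, excitation 480 nm, emission 540 nm / Reagent: fluorogenic phosphatase substrate OMFP at 25 µM final / Measure: percent inhibition scaled to no-enzyme and uninhibited-enzyme controls, plate-pattern corrected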
# SUMO1-SIM PPI = SUMO1-SIM interaction modulation. 0.33% of 360,000 active. SUMO1 binding to a labelled peptide, TR-FRET, 1 h. inhibition, % at 20 µM. P63165; in the data active = inhibition above about 37%
# Target sequence (P63165 whole entry, looked up): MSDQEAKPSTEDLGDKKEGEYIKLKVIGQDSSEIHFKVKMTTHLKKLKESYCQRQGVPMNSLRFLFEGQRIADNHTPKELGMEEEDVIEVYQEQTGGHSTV
# LMPTP inh = LMPTP (human) inhibition | inhibition, % at 20 µM | 0.22% of 360,000 active | P24666 | recombinant LMPTP-A, OMFP fluorogenic substrate, fluorescence intensity;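 active = compounds that cut the enzyme signal by at least half of the control window in the single-dose screen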;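 also: plate controls were DMSO wells with enzyme plus substrate for no effect and substrate without enzyme for full effect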
#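 Assay system: LMPTP-A phosphatase enzyme | Input: 0.625 nM enzyme | Also added: Fluorogenic phosphatase substrate OMFP at 400 µM final | Compound dosing: One test concentration per compound, 20 µM, with 3% DMSO overall | Schedule: 50 min enzyme reaction at room temperature, protected from light | Signal: Fluorescence intensity | Benchmarks: no-enzyme and uninhibited controls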
# NadD inh = inhibitors of Staphylococcus aureus NadD. inhibition, % at 20 µM. 0.78% of 360,000 active. purified NadD enzyme, colorimetric absorbance read-out. AID 602399; in the data active = inhibition above about 26%
# DNMT1 block = DNMT1 (human) enzyme inhibition; P26358; DNMT1 molecular beacon, Hinp1I cleavage, fluorescence; inhibition (reported as % activation of signal), % at 10 µM; 0.83% of 360,000 active; AID 588458; in the data active = inhibition above about 50%
# Scp1 inh = inhibitors of human Scp-1 phosphatase; 0.88% of 340,000 active; Recombinant Scp1, phosphopeptide, malachite green phosphate absorbance; AID 493091; inhibition, % at 20 µM;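 active = inhibition above about 50% at 20 µM, limit read from the data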;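 also: plate controls were DMSO wells with enzyme for no effect and wells lacking enzyme for full effect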
#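 System: truncated SCP-1 phosphatase (76-261aa); medium: Tris acetate buffer pH 5.5 with MgCl2 and Tween-20; incubation: 45 min room-temperature reaction, 5 min colour, 30 min stabiliser; compound: single 20 µM dose, 1% DMSO; reagent: Phosphorylated 17-residue peptide substrate; read-out: % inhibition at 20 µM; technique: colorimetric free-phosphate detection, absorbance 630 nm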
# Scp-1 conf = Scp-1 (human) inhibition, single-dose confirmed; inhibition, % at 20 µM; AID 540281; 61% of 2,500 active; shares compounds with Scp1 inh; recombinant SCP-1 catalytic domain, phosphate release, malachite green absorbance;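 also: plate controls were DMSO with enzyme for no effect and buffer wells lacking enzyme for full effect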
# MG interference = colorimetric interference in Scp-1 counter-screen; apparent inhibition (interference), % at 20 µM; Colorimetric interference counterscreen, malachite green absorbance 630 nm; shares compounds with Scp1 inh; 2,500 tested, under 10 active;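 also: compounds added after enzyme reaction finished so only phosphate colour detection is probed; plate controls were DMSO wells with completed Scp-1 reaction for no effect and substrate wells lacking enzyme for full effect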
# Scp1 DSF = Scp-1 (human) binding by thermal shift. shares compounds with Scp1 inh. 25% of 1,500 active. thermal shift relative to vanadate control, % at 40 µM. Recombinant SCP1, Sypro Orange thermal shift Tm;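 active = substances whose mean melting-temperature shift, as a percentage of the reference inhibitor's shift, reaches about 5.3%, limit read from the data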;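 also: 0% = Tm of DMSO wells and 100% = Tm with sodium orthovanadate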
# Numbers without * were called inactive; . = no result shown.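 The calls were made as follows, unless noted: active = inhibition of at least 30% at 20 µM; inactive = the rest.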
SMILES,STEP block,SUMO1-SIM PPI,LMPTP inh,NadD inh,DNMT1 block,Scp1 inh,Scp-1 conf,MG interference,Scp1 DSF
CCOC(=O)N1CCN(C(=O)CSc2ncnc3ccccc23)CC1,-3.4,-2.7,-1.3,-5.0,1.5,53.6*,-26.6,-18.0,.
O=C(CSc1nc(O)cc(=O)[nH]1)C1CC1,-4.8,0.6,-1.0,4.3,1.5,52.6*,-11.7,-16.7,.
O=C(Nc1nccs1)c1cc(Cl)nc2ccccc12,-1.8,-7.7,-3.3,0.1,0.3,-1.2,.,.,.
CNS(=O)(=O)c1cccc2nsnc12,-1.2,-22.0,-2.0,0.9,2.6,-1.3,.,.,.
O=C(CCN1C(=O)/C(=C/c2ccc3c(c2)OCO3)SC1=S)Nc1cccc(C(=O)O)c1,7.4,-0.5,3.3,12.0,4.0,69.1*,77.7*,-9.0,10.8*
CCCCCOC(=O)NC1CCS(=O)(=O)C1 (stereo not given),1.0,-2.0,-1.9,3.0,-2.6,-0.7,.,.,.
CC(=O)Nc1nnc(SCC(=O)Nc2ccc(N3CCOCC3)c(Cl)c2)s1,0.8,-0.6,0.7,9.8,-3.1,62.7*,-2.7,-8.2,.
CCC(=O)Nc1ccc(NC(=S)NC(=O)/C=C/c2ccccc2)cc1,12.3,1.8,-0.7,-9.8,1.5,66.6*,-4.3,-15.6,.
COc1ccccc1C(=O)OCc1cc(=O)n2ccsc2n1,-0.9,-1.6,9.6,2.2,21.6,16.0,.,.,.
Fc1ccc2c(-c3cccc(C(F)(F)F)c3)c(-c3ccccc3)ncc2c1,0.5,5.0,4.7,0.9,11.6,6.0,.,.,.
O=c1c2ccccc2sn1-c1cc(S(=O)(=O)N2CCOCC2)ccc1N1CCCC1,-3.4,8.0,-1.0,14.6,-7.7,88.4*,55.0*,-18.6,-63.6
COC(=O)c1nnn(-c2nonc2N)c1CSc1nnc(C)s1,-2.1,0.0,-1.1,-8.5,-2.0,50.9*,5.4,-1.0,.
Cc1ccc(NC(=O)c2ccc3nc[nH]c3c2)nc1,1.4,14.3,3.7,-6.8,14.1,56.9*,43.7*,-4.9,-4.1
C#CCOCCOCCOCCNc1nc(N2CCN(C(=O)CCCCCCCCCCNC(=O)[C@H](CCCCN)n3cc(CCO)nn3)CC2)nc(N2CCN(C(=O)CCCCCCCCCCNC(=O)[C@H](CCCCN)n3cc(CCO)nn3)CC2)n1,-1.6,-54.5,-9.4,9.2,-102.1,2.7,.,.,.
Cc1ccc[n+](CC(=O)Nc2ccc(Cl)c([N+](=O)[O-])c2)c1,-0.6,-17.0,-1.1,-8.6,2.7,84.3*,-0.7,-5.4,.
CN(C)S(=O)(=O)c1ccc(C(=O)Nc2ccn(C)n2)cc1,0.0,0.8,-1.2,-5.6,0.5,-7.5,.,.,.
CCOC(=O)C(=O)NCc1ccc(/C=C2/N=C(C)C(C(=O)OCC)=C2O)o1,-2.8,-3.6,0.7,-0.9,15.0,-0.8,.,.,.
O=C(OCc1cc(=O)n2ccsc2n1)c1ccccc1O,-3.5,7.2,1.6,-1.5,29.5,53.0*,8.5,-4.6,.
Cc1cccc(NC(=O)CN2C(=O)S/C(=C\c3ccc(O)c([N+](=O)[O-])c3)C2=O)c1,5.2,-2.3,8.0,14.5,-4.4,79.8*,77.3*,-3.8,26.3*
CCOc1ccccc1/C=C(\C#N)C1=CCCC1,1.7,2.2,1.0,-2.1,-0.3,-6.4,.,.,.
COc1ccc(CN2CCc3c([nH]c4ccccc34)C2)c(OC)c1C,-2.3,2.7,-3.1,-3.0,-0.7,2.4,.,.,.
O=C(Nc1ccc(S(=O)(=O)Nc2nccs2)cc1)c1nn(-c2ccccc2)ccc1=O,7.3,10.4,47.8,19.1,42.7,74.7*,70.9*,-15.9,6.8*
CC1CN(C(=O)c2cccc(Oc3ccccc3)c2)CC(C)O1 (stereo not given),-2.3,5.4,-0.4,-7.1,0.9,-6.1,.,.,.
CCN(CC)S(=O)(=O)c1cccc(NC(=O)CNc2cccc(S(=O)(=O)N3CCOCC3)c2)c1,-1.8,0.3,0.1,-6.2,1.9,-8.2,.,.,.
C[N+]1(CCCOC(=O)C2(c3ccccc3)CCCC2)CCOCC1,-1.2,21.5,-0.3,17.0,-1.1,73.6*,37.1*,-13.9,1.1
SMILES,STEP block,SUMO1-SIM PPI,LMPTP inh,NadD inh,DNMT1 block,Scp1 inh,Scp-1 conf,MG interference,Scp1 DSF
O=[N+]([O-])c1cccn2cc(-c3ccc(Br)cc3)nc12,55.6*,-20.6,33.9,-3.6,14.5,107.2*,85.8*,-11.2,8.2*
Cc1ccccc1CS(=O)(=O)Cc1ccc(C(=O)NCCc2ccccc2)o1,0.1,-5.2,2.1,2.5,-5.5,-9.6,.,.,.
CCC1(c2ccc(F)cc2)NC(=O)N(CC(=O)NCC(=O)Nc2cccc(C)c2C)C1=O (stereo not given),0.3,1.5,0.2,-4.1,1.6,-2.8,-15.1,-10.9,.
COCCN(C(=O)COC(=O)/C=C/c1ccc(C(F)(F)F)cc1)c1c(N)n(Cc2ccccc2)c(=O)[nH]c1=O,-1.2,-0.4,0.7,1.2,3.9,58.4*,-21.8,-17.8,.
CC(C)(O)CCCC(C)(O)c1ccc(C(=O)O)cc1O (stereo not given),-1.6,7.7,-1.4,-2.1,26.7,60.9*,51.9*,1.7,6.1*
CCc1ccc(NC(=O)CC2C(=O)NCCN2C(=O)c2ccc(F)cc2)cc1 (stereo not given),-4.8,-2.4,0.3,-8.2,1.7,9.5,-17.2,-17.2,.
O=C1NC2c3c(I)sc(I)c3C(=O)C2O1 (stereo not given),-14.3,-31.6,-0.7,0.3,21.6,4.0,.,.,.
O=C(CC[C@H]1O[C@@H](n2ccc(=O)[nH]c2=O)[C@H](O)[C@@H]1O)N[C@H](Cc1ccccc1)C(=O)NCc1cccs1,1.4,-3.1,-2.3,-7.0,1.4,.,.,.,.
CN1/C(=C/c2cccc[n+]2CCO)Sc2ccccc21,0.3,-18.2,-1.3,15.5,2.7,103.0*,17.6,-7.1,.
CC(=O)Nc1ccc(-n2nnnc2SCC(=O)Nc2cccc(NC(=O)c3ccco3)c2)cc1,4.4,30.5,0.1,0.4,-4.0,55.3*,30.2*,-5.4,2.6
O=C(N/N=C/c1sc(=O)n(Cc2ccc(Br)cc2)c1Cl)c1ccco1,95.9*,44.8*,68.8*,13.5,31.1,103.1*,84.0*,-9.3,5.3*
C=CCNC(=O)C1COc2ccccc2O1 (stereo not given),0.4,0.2,-0.8,-6.2,1.9,-13.7,.,.,.

# Screening data deposited in PubChem BioAssay by Sanford-Burnham Center for Chemical Genomics.
